Laboratory results from ChEMBL document CHEMBL1124462, “Synthesis, DNA binding, and biological evaluation of synthetic precursors and novel analogues of netropsin” (J Med Chem, 1989).
≈ marks a conversion by molar mass, not a printed value.

Legend:
[1] = system: Vero; assay: Minimum cytotoxic concentration required to cause a microscopically detectable alteration of normal cell morphology and show antiviral activity in african green monkey (Vero B) cells; format: functional; settings: Chlorocebus sabaeus
[2] = system: Raji; assay: Dose required to inhibit Human B-Lymphoblast (Raji) cell proliferation by 50%; format: functional; settings: read-out: CD50 (the source's name)
[3] = system: FM3A; assay: In vitro inhibition of FM3A (murine mammary carcinoma) cell proliferation.; format: functional; settings: Mus musculus, read-out: CD50 (the source's name)
[4] = system: HeLa; assay: Minimum inhibitory concentration required to reduce Coxsackie virus B4 induced cytopathogenicity by 50% in HeLa cells; format: functional; settings: Homo sapiens
How it was run: (§1)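 Cell cultures (PRK, HeLa or Vero B) are infected at 100 × CCID50. Cytopathogenicity is recorded once it reaches completion in the untreated virus-infected controls. The minimum inhibitory concentration is given in μg/mL.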

[5] = system: HeLa; assay: Minimum cytotoxic concentration required to cause a microscopically detectable alteration of normal cell morphology and show antiviral activity in HeLa cells; format: functional; settings: Homo sapiens
How it was run: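 HeLa cell cultures exposed to compound for the same duration as the antiviral assay, then examined microscopically. The minimum cytotoxic concentration is the lowest level causing detectable alteration of normal cell morphology. Values are in μg/mL.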

[6] = system: L1210; assay: Dose required to inhibit Murine leukemia (L1210) cell proliferation by 50%; format: functional; settings: Mus musculus, read-out: CD50 (the source's name)
[7] = system: Nucleic Acid; assay: Association constant against the polynucleotide poly (dA-dT).; format: nucleic-acid assay
How it was run: (§2)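 Competition with ethidium bromide binding at 25 °C in 0.01 M cacodylate buffer, pH 7.0, with 1.26 μM ethidium bromide and 1 μM polynucleotide. Bound ethidium is estimated from its fluorescence increase (V = 34 for poly(dA-dT), 25 for poly(dG-dC)). IC50 for 50% ethidium displacement comes from a fitted competition sigmoid. Kapp is calculated from IC50 assuming a binding size of four base pairs.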

[8] = system: Human alphaherpesvirus 2; assay: Minimum inhibitory concentration required to reduce herpes simplex virus-2(G) induced cytopathogenicity by 50% in primary rabbit kidney cells (PRK); format: functional; how it was run: as §1
[9] = system: Human alphaherpesvirus 1; assay: Minimum inhibitory concentration required to reduce herpes simplex virus-1 (KOS) induced cytopathogenicity by 50% in primary rabbit kidney cells(PRK); format: functional; how it was run: as §1
[10] = system: Vesicular stomatitis virus; assay: Minimum inhibitory concentration required to reduce vesicular stomatitis virus induced cytopathogenicity by 50% in primary rabbit kidney cells (PRK); format: functional
[11] = organism: Oryctolagus cuniculus; assay: Minimum cytotoxic concentration required to cause a microscopically detectable alteration of normal cell morphology and show antiviral activity in primary rabbit kidney (PRK) cells; format: functional
[12] = Dose required to inhibit Human T-Lymphoblast (Molt/4F) cell proliferation by 50%; format: functional; settings: read-out: CD50 (the source's name)
[13] = system: Sindbis virus; assay: Minimum inhibitory concentration required to reduce Sindbis virus induced cytopathogenicity by 50% in african green monkey (VeroB) cells; format: functional; how it was run: as §1
[14] = system: Vero; assay: Minimum inhibitory concentration required to reduce parainfluenza virus-3 induced cytopathogenicity by 50% in african green monkey (VeroB) cells; format: functional, Human respirovirus 3; settings: Chlorocebus sabaeus; how it was run: as §1
[15] = system: Mammalian orthoreovirus 1; assay: Minimum inhibitory concentration required to reduce reovirus-1 induced cytopathogenicity by 50% in african green monkey (VeroB)cells; format: functional; how it was run: as §1
[16] = system: Semliki Forest virus; assay: Minimum inhibitory concentration required to reduce semliki forest virus induced cytopathogenicity by 50% in african green monkey (VeroB) cells; format: functional; how it was run: as §1
[17] = system: Nucleic Acid; assay: Association constant against polynucleotide poly (dG-dC); format: nucleic-acid assay; how it was run: as §2
[18] = system: Vero; assay: Minimum inhibitory concentration required to reduce Coxsackie virus B4 induced cytopathogenicity by 50% in african green monkey (VeroB) cells; format: functional, Coxsackievirus B4; settings: Chlorocebus sabaeus; how it was run: as §1
[19] = system: Nucleic Acid; assay: Ratio of association constant of poly (dA-dT) and poly (dG-dC); format: nucleic-acid assay
How it was run: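 Kapp for poly(dA-dT) and for poly(dG-dC) is each determined by ethidium bromide competition in 0.01 M cacodylate, pH 7.0, 25 °C, with 1.26 μM ethidium and 1 μM polynucleotide. IC50 comes from a fitted competition sigmoid and is converted to Kapp assuming a four-base-pair binding size. The ratio is taken between the two polynucleotides.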

| Compound | MCC [1] [µg/mL] | CC50 [2] [µg/mL] | CC50 [3] [µg/mL] | MIC [4] [µg/mL] | MCC [5] [µg/mL] | CC50 [6] [µg/mL] | K app [7] [M⁻¹] | MIC [8] [µg/mL] | MIC [9] [µg/mL] | MIC [10] [µg/mL] | MCC [11] [µg/mL] | CC50 [12] [µg/mL] | MIC [13] [µg/mL] | MIC [14] [µg/mL] | MIC [15] [µg/mL] | MIC [16] [µg/mL] | K app [17] [M⁻¹] | MIC [18] [µg/mL] | Ratio [19] |
| --- | --- | --- | --- | --- | --- | --- | --- | --- | --- | --- | --- | --- | --- | --- | --- | --- | --- | --- | --- |
| CC(NC(=O)c1cc(NC(=O)c2cc(NC(=O)CNC(=N)N)cn2C)cn1C)C(=O)O (stereo unspecified) | > 200 | > 100 | > 100 | > 200 | > 200 | > 100 | < 100 | > 200 | > 200 | > 200 | >200 | > 100 | > 200 | > 200 | > 200 | > 200 | < 100 | > 200 | – |
| CC(NC(=O)c1cc(NC(=O)c2cc(NC(=O)CNC(=N)N)cn2C)cn1C)C(=O)NC(C)C(=O)OC(C)(C)C (stereo unspecified) | > 400 | 54.7 (≈ 97.7 µM) | > 100 | > 400 | > 400 | > 100 | 4400 | > 200 | > 200 | > 200 | >200 | > 100 | > 400 | > 400 | > 200 | > 400 | 700 | > 400 | 6.29 |
| CC(NC(=O)c1cc(NC(=O)c2cc([N+](=O)[O-])cn2C)cn1C)C(=O)NC(C)C(=O)OC(C)(C)C (stereo unspecified) | > 200 | 33 (≈ 67.3 µM) | 27.2 (≈ 55.5 µM) | > 200 | > 400 | 28.8 (≈ 58.7 µM) | 650 | > 200 | > 100 | > 100 | >400 | 29 (≈ 59.1 µM) | > 100 | > 200 | > 200 | > 200 | 20000 | > 200 | 0.033 |
| Cn1cc(NC(=O)c2cc([N+](=O)[O-])cn2C)cc1C(=O)NCCCNCCCCN | > 400 | > 100 | – | > 400 | > 400 | > 100 | 440000 | > 200 | > 200 | > 100 | >200 | > 100 | > 400 | > 200 | > 200 | > 400 | 82000 | > 200 | 5.37 |
| COC(=O)c1cc(NC(=O)c2cc([N+](=O)[O-])cn2C)cn1C | > 40 | > 100 | > 100 | > 40 | > 40 | > 100 | – | > 10 | > 10 | > 40 | >40 | > 100 | > 10 | > 10 | > 10 | > 10 | – | > 10 | – |
| COC(=O)c1ccc([N+](=O)[O-])n1C | 400 | 62.4 (≈ 339 µM) | 84.7 (≈ 460 µM) | > 400 | 400 | 28 (≈ 152 µM) | – | > 400 | > 400 | > 400 | >400 | 66 (≈ 358 µM) | > 400 | > 100 | > 200 | > 400 | – | > 200 | – |
| Cn1cc(NC(=O)c2cc([N+](=O)[O-])cn2C)cc1C(=O)O | > 400 | > 100 | > 100 | > 400 | > 400 | > 100 | – | > 400 | > 400 | > 400 | >400 | > 100 | > 400 | > 200 | > 400 | > 400 | – | 150 (≈ 513 µM) | – |
| C[C@H](NC(=O)[C@H](C)NC(=O)[C@H](C)NC(=O)c1cc(NC(=O)c2cc(NC(=O)CNC(=N)N)cn2C)cn1C)C(=O)O | > 400 | > 100 | > 100 | > 400 | > 400 | > 100 | < 100 | > 400 | > 400 | > 400 | >400 | > 100 | > 400 | > 400 | > 200 | > 400 | 5000 | > 400 | < 0.02 |
